The species entered for one experiment is Homo sapiens. The experiment can be described thus: Binding affinity to cysteine-269 residue of human protein phosphatase 2A catalytic subunit at 0.6 uM after 2 hrs by MALDI-TOF MS analysis. The essentials: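 Purified PP2A (0.5 unit) incubated with or without ligand at 0.6 in 25 mM Tris-HCl, 137 mM NaCl, pH 7.5, 30 °C, 2 h. Samples boiled in SDS loading buffer with DTT and run on 10% gel. PP2Ac band reduced with DTT, alkylated with acrylamide and trypsin-digested. Peptide masses (MALDI-TOF MS) compared with native PP2Ac to find the adduct-bearing fragment.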

A short description of experiment [1]: Inhibition of protein phosphatase 1.
The nature of experiment [2]: Inhibition of protein phosphatase 2A.

Activity calls are given as the source filed them. The calls are words filed in the database; no cut-off is given here.

For the compound `C[C@@](O)(/C=C/[C@H]1CC=CC(=O)O1)[C@@H](C[C@@H](O)\C=C/C=C\C=C\CO)OP(=O)(O)O` [FOSTRIECIN], the result in the experiment filed under Homo sapiens was Active. In addition, the figures for the IC50 in experiment [1] and in experiment [2] were 45 µM and 0.0015 µM, respectively.

Values taken from ChEMBL document CHEMBL1152684 (Bioorg Med Chem, 2009).
